# Results as given in ChEMBL document CHEMBL1129491, “Synthesis of non-nucleoside analogs of toyocamycin, sangivamycin, and ++thiosangivamycin: influence of various 7-substituents on antiviral activity” (J Med Chem, 1996).
# Assays:
# [1] = test system: L1210; assay: In vitro cytotoxicity against growth rate of L1210 cell at 100 uM was evaluated.; type: functional, Mus musculus
# Outline: (§1)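 L1210 murine leukemia cells in Fischer's medium with 10% heat-inactivated horse serum (56 °C, 30 min), exposed to 100 μM compound. Cells counted at 0, 24, 48, 72 and 96 h. Growth rate taken as the slope of semilog cell number versus time, expressed as percent of untreated control.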
# [2] = test system: Human alphaherpesvirus 1; assay: Antiviral activity against HSV-1 replication was evaluated by ELISA; type: functional, organism-based
# Outline: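 HSV-1 strain S-148 ELISA following Prichard and Shipman. Drug concentrations applied to infected cultures; percent inhibition regressed linearly against log concentration and IC50 read from the regression line. Acyclovir as positive control. Most assays averaged over two or more experiments, but HSV-1 ELISAs were run once.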
# [3] = test system: Human betaherpesvirus 5; assay: Antiviral activity against Human Cytomegalovirus (HCMV) replication in a plaque reduction assay; type: functional, organism-based
# Outline: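 Towne strain HCMV (plaque-purified P0) on HFF monolayers in MEM(E) with 10% FBS. Inoculum ca. 100 PFU per 0.2 mL; compounds dissolved in the overlay medium; plaques counted after staining. IC50 from linear regression of percent inhibition against log concentration. Ganciclovir as positive control; two or more experiments averaged.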
# [4] = test system: KB; assay: Cytotoxic activity tested against exponentially growing KB cells, determined by staining method; type: functional, cell-based; settings: Homo sapiens
# Outline: (§2)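 KB cells (human oral epidermoid carcinoma) kept in MEM(H) with 10% calf serum and tested while exponentially growing. Toxicity measured by a previously described staining method. IC50 from linear regression of percent inhibition against log drug concentration; two or more experiments averaged.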
# [5] = test system: L1210; assay: Inhibitory concentration required to decrease the growth rate of L1210 cells to one-half of the control rate.; type: functional, cell-based; settings: Mus musculus
# Outline: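 L1210 cells in Fischer's medium with 10% heat-inactivated horse serum, counted at 0, 24, 48, 72 and 96 h across selected compound concentrations. Growth rate is the semilog slope as percent of control. IC50 is the concentration that halves the growth rate; '>' values give the highest concentration tested.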
# [6] = test system: HFF; assay: Cytotoxicity against HFF cells, estimated by visual scoring of cells not affected by virus infection in the plaque reduction assay; type: functional, cell-based; settings: Homo sapiens
# Outline: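 Uninfected areas of HFF monolayers in the HCMV plaque-reduction assay examined at 35-fold magnification. Drug-induced cytopathology scored 0–4 on the day plaques were stained and counted.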
# [7] = test system: Human betaherpesvirus 5; assay: Antiviral activity in Human Cytomegalovirus Viral infection was evaluated by ELISA method; type: functional, organism-based
# Outline: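 MRC-5 cells held overnight at 37 °C, then infected with Towne HCMV at moi 0.002 PFU/cell. After 1 h adsorption, up to 10 drug concentrations added in triplicate. Fixed with 95% EtOH after 6.5 days. Blocked, then mouse anti-HCMV monoclonal (1:400, 1 h) and peroxidase anti-mouse (1:1000, 2 h). Read at 450/570 nm, background subtracted; IC50 by log-linear regression.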
# [8] = test system: L1210; assay: In vitro cytotoxicity against growth rate of L1210 cell at 100 micro M was evaluated.; type: functional, Mus musculus; outline: as §1
# [9] = test system: KB; assay: Cytotoxic activity against exponentially growing KB cells was determined by a staining method; type: functional, cell-based; settings: Homo sapiens; outline: as §2
# [10] = test system: L1210; assay: Percent control against growth rate of L1210 cell at 100 micro M was evaluated.; type: functional, Mus musculus; outline: as §1
Compound,Control [1] [%],IC50 [2] [µM],IC50 [3] [µM],IC50 [4] [µM],IC50 [5] [µM],IC50 [6] [µM],IC50 [7] [µM],Control [8] [%],IC50 [9] [µM],Control [10] [%]
C=CCn1cc(C(N)=S)c2c(N)ncnc21,0,4.5,2.1,19,38,–,–,–,–,–
Cn1cc(C(=N)S)c2c(N)ncnc21,0,2.8,1.2,15,38,–,–,–,–,–
Cc1ccccc1Cn1cc(C(N)=O)c2c(N)ncnc21,–,> 100,15,> 100,–,> 100,–,–,–,–
CC(C)(C)c1ccc(Cn2cc(C(=N)S)c3c(N)ncnc32)cc1,–,15,1.5,7,–,> 100,–,–,–,–
Cn1cc(C#N)c2c(N)ncnc21,87,> 100,> 100,> 100,–,–,> 100,–,–,–
N#Cc1cn(COCc2ccccc2)c2ncnc(N)c12,–,> 100,> 100,> 100,–,> 100,–,83,–,–
NC(=S)c1cn(COCCO)c2ncnc(N)c12,–,21,8.8,115,–,> 100,–,–,–,–
C=CCn1cc(C(N)=O)c2c(N)ncnc21,66,> 100,> 100,100,–,–,–,–,–,–
NC(=S)c1c[nH]c2ncnc(N)c12,–,35,1.6,25,–,> 32,–,–,–,–
N#Cc1cn([C@@H]2O[C@H](CO)[C@@H](O)[C@H]2O)c2ncnc(N)c12 [TOYOCAMYCIN],–,–,–,0.03,–,< 0.01,–,–,–,–
Cc1cccc(Cn2cc(C#N)c3c(N)ncnc32)c1,–,> 100,> 100,–,–,> 100,–,–,> 100,–
Cc1ccccc1Cn1cc(C#N)c2c(N)ncnc21,–,> 100,3.4,> 100,–,> 100,32,–,–,–
NC(=O)c1cn(Cc2ccccc2)c2ncnc(N)c12,0,33,> 100,75,16,> 32,–,–,–,–
COCCOCn1cc(C(N)=S)c2c(N)ncnc21,–,85,1,183,–,> 100,1.9,88,–,–
CCOCn1cc(C#N)c2c(N)ncnc21,–,> 100,> 100,> 100,–,> 100,–,76,–,–
NC(=S)c1cn([C@@H]2O[C@H](CO)[C@@H](O)[C@H]2O)c2ncnc(N)c12,–,–,0.2,–,–,0.2,–,–,–,–
COc1ccc(Cn2cc(C(N)=O)c3c(N)ncnc32)cc1,–,35,13,47,–,> 32,–,–,–,–
CC(C)(C)c1ccc(Cn2cc(C(N)=O)c3c(N)ncnc32)cc1,–,50,28,0.9,–,100,–,–,–,–
N#Cc1cn(Cc2ccccc2)c2ncnc(N)c12,60,90,> 100,> 100,–,> 100,–,–,–,–
NC(=S)c1cn(COCc2ccccc2)c2ncnc(N)c12,–,10,2.6,> 100,100,> 100,1.8,52,–,–
NC(=S)c1cn(COC(CO)CO)c2ncnc(N)c12,–,> 100,6.2,> 100,–,> 100,–,–,–,–
Cc1cccc(Cn2cc(C(=N)S)c3c(N)ncnc32)c1,–,15,0.25,30,–,66,–,–,–,–

Compound,Control [1] [%],IC50 [2] [µM],IC50 [3] [µM],IC50 [4] [µM],IC50 [5] [µM],IC50 [6] [µM],IC50 [7] [µM],Control [8] [%],IC50 [9] [µM],Control [10] [%]
CCCn1cc(C(=N)S)c2c(N)ncnc21,79,12,1.2,17,–,25,–,–,–,–
N#Cc1c[nH]c2ncnc(N)c12 [TOYOCAMYCIN AGLYCONE],–,> 100,3.9,18,–,10,–,–,–,–
CCOCn1cc(C(N)=O)c2c(N)ncnc21,–,> 100,> 100,> 100,–,> 100,–,–,–,91
Cc1ccc(Cn2cc(C(N)=O)c3c(N)ncnc32)cc1,2,> 100,> 100,> 100,20,> 100,–,–,–,–
Cc1cccc(Cn2cc(C(N)=O)c3c(N)ncnc32)c1,–,> 100,> 100,> 100,–,> 100,–,–,–,–
CCCn1cc(C(N)=O)c2c(N)ncnc21,0,> 100,> 100,100,73,–,> 100,–,–,–
COc1ccc(Cn2cc(C(=N)S)c3c(N)ncnc32)cc1,–,4,0.5,28,–,66,0.5,–,–,–
Cn1cc(C(N)=O)c2c(N)ncnc21,89,> 100,> 100,> 100,–,–,–,–,–,–
Cc1ccc(Cn2cc(C(=N)S)c3c(N)ncnc32)cc1,92,3.5,0.1,65,> 10,100,0.15,–,–,–
Cc1ccccc1Cn1cc(C(=N)S)c2c(N)ncnc21,–,0.9,0.1,> 17,–,66,–,–,–,–
COCCOCn1cc(C(N)=O)c2c(N)ncnc21,–,> 100,> 100,> 100,–,> 100,–,92,–,–
Cc1ccc(Cn2cc(C#N)c3c(N)ncnc32)cc1,64,> 100,> 100,> 100,–,> 100,–,–,–,–
COCCOCn1cc(C#N)c2c(N)ncnc21,–,> 100,90,> 100,–,> 100,–,88,–,–
NC(=O)c1cn([C@@H]2O[C@H](CO)[C@@H](O)[C@H]2O)c2ncnc(N)c12 [SANGIVAMYCIN],–,–,–,0.08,–,< 0.01,–,–,–,–
CCOCn1cc(C(=N)S)c2c(N)ncnc21,–,40,2.7,68,–,66,7,111,–,–
C=CCn1cc(C#N)c2c(N)ncnc21,75,> 100,> 100,> 100,–,–,–,–,–,–
COc1ccc(Cn2cc(C#N)c3c(N)ncnc32)cc1,–,> 100,> 100,> 100,–,> 100,–,–,–,–
NC(=S)c1cn(Cc2ccccc2)c2ncnc(N)c12,0,7.4,0.36,32,70,> 32,0.33,–,–,–
CCCn1cc(C#N)c2c(N)ncnc21,74,> 100,36,> 100,–,> 100,–,–,–,–
CC(C)(C)c1ccc(Cn2cc(C#N)c3c(N)ncnc32)cc1,–,> 100,32,3,–,> 32,–,–,–,–
NC(=O)c1cn(COCc2ccccc2)c2ncnc(N)c12,–,> 100,> 100,> 100,70,> 100,–,0,–,–
